Source: ChEMBL document CHEMBL4689842, “EUbOPEN Chemogenomics Library wave 1” (2021)

System: Fibroblast
Assay: Multiplex assay against human fibroblast
Type: toxicity, cell-based
Summary of the method: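 Four dyes were applied at seeding to live cells: Hoechst33342, BioTracker Green Microtubule Cytoskeleton Dye, MitoTracker Red and Annexin V Alexa Fluor 680. Imaging after compound addition used a CQ1 microscope at 37°C and 5% CO2. CellPathfinder machine-learning gating then sorted cells into Hoechst high-intensity objects or normal cells, normal cells into healthy, pyknosed or fragmented nuclei, and pyknosed cells into mitotic or apoptotic, with tubulin, mitochondrial-mass and membrane-permeability phenotypes given as per cents of healthy-nucleus cells.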

[1] = 12 h, 1 µM, compound concentration 1 uM, replicate 1
[2] = 12 h, 1 µM, compound concentration 1 uM, replicate 2
[3] = 12 h, 10 µM, compound concentration 10 uM, replicate 1
[4] = 12 h, 10 µM, compound concentration 10 uM, replicate 2
[5] = 24 h, 1 µM, compound concentration 1 uM, replicate 1
[6] = 24 h, 1 µM, compound concentration 1 uM, replicate 2
[7] = 24 h, 10 µM, compound concentration 10 uM, replicate 1
[8] = 24 h, 10 µM, compound concentration 10 uM, replicate 2
[9] = 48 h, 1 µM, compound concentration 1 uM, replicate 1
[10] = 48 h, 1 µM, compound concentration 1 uM, replicate 2
[11] = 48 h, 10 µM, compound concentration 10 uM, replicate 1
[12] = 48 h, 10 µM, compound concentration 10 uM, replicate 2

CCc1cccc(CC)c1NC(=O)c1nn(C)c2c1CCc1cnc(Nc3ccc(C(=O)NC4CCN(C)CC4)cc3OC(F)(F)F)nc1-2
Population Apoptotic (%) [1]: 62%
Population Fragmented Nuclei (%) [1]: 22%
Population Healthy Nuclei (%) [1]: 38%
Population Hoechst High Intensity Objects (%) [1]: 7%
Population Membrane Permeable-Phenotype (%) [1]: 24%
Population Mitochondria Different-Phenotype (%) [1]: 7%
Population Mitotic Cells (%) [1]: 37%
Population Normal (%) [1]: 92%
Population Pyknosed Nuclei (%) [1]: 39%
Population Tubulin-Different-Phenotype (%) [1]: 47%
Total Cell Count [1]: 160
Population Apoptotic (%) [2]: 40%
Population Fragmented Nuclei (%) [2]: 1%
Population Healthy Nuclei (%) [2]: 83%
Population Hoechst High Intensity Objects (%) [2]: 13%
Population Membrane Permeable-Phenotype (%) [2]: 5%
Population Mitochondria Different-Phenotype (%) [2]: 14%
Population Mitotic Cells (%) [2]: 60%
Population Normal (%) [2]: 86%
Population Pyknosed Nuclei (%) [2]: 15%
Population Tubulin-Different-Phenotype (%) [2]: 18%
Total Cell Count [2]: 51
Population Apoptotic (%) [3]: 61%
Population Fragmented Nuclei (%) [3]: 24%
Population Healthy Nuclei (%) [3]: 51%
Population Hoechst High Intensity Objects (%) [3]: 21%
Population Membrane Permeable-Phenotype (%) [3]: 8%
Population Mitochondria Different-Phenotype (%) [3]: 26%
Population Mitotic Cells (%) [3]: 38%
Population Normal (%) [3]: 78%
Population Pyknosed Nuclei (%) [3]: 23%
Population Tubulin-Different-Phenotype (%) [3]: 60%
Total Cell Count [3]: 139
Population Apoptotic (%) [4]: 46%
Population Fragmented Nuclei (%) [4]: 12%
Population Healthy Nuclei (%) [4]: 70%
Population Hoechst High Intensity Objects (%) [4]: 5%
Population Membrane Permeable-Phenotype (%) [4]: 15%
Population Mitochondria Different-Phenotype (%) [4]: 98%
Population Mitotic Cells (%) [4]: 53%
Population Normal (%) [4]: 94%
Population Pyknosed Nuclei (%) [4]: 17%
Population Tubulin-Different-Phenotype (%) [4]: 86%
Total Cell Count [4]: 75
Population Apoptotic (%) [5]: 48%
Population Fragmented Nuclei (%) [5]: 23%
Population Healthy Nuclei (%) [5]: 40%
Population Hoechst High Intensity Objects (%) [5]: 11%
Population Membrane Permeable-Phenotype (%) [5]: 23%
Population Mitochondria Different-Phenotype (%) [5]: 5%
Population Mitotic Cells (%) [5]: 52%
Population Normal (%) [5]: 88%
Population Pyknosed Nuclei (%) [5]: 35%
Population Tubulin-Different-Phenotype (%) [5]: 53%
Total Cell Count [5]: 157
Population Apoptotic (%) [6]: 37%
Population Fragmented Nuclei (%) [6]: 7%
Population Healthy Nuclei (%) [6]: 81%
Population Hoechst High Intensity Objects (%) [6]: 10%
Population Membrane Permeable-Phenotype (%) [6]: 5%
Population Mitochondria Different-Phenotype (%) [6]: 12%
Population Mitotic Cells (%) [6]: 62%
Population Normal (%) [6]: 89%
Population Pyknosed Nuclei (%) [6]: 11%
Population Tubulin-Different-Phenotype (%) [6]: 19%
Total Cell Count [6]: 53
Population Apoptotic (%) [7]: 62%
Population Fragmented Nuclei (%) [7]: 25%
Population Healthy Nuclei (%) [7]: 49%
Population Hoechst High Intensity Objects (%) [7]: 30%
Population Membrane Permeable-Phenotype (%) [7]: 16%
Population Mitochondria Different-Phenotype (%) [7]: 40%
Population Mitotic Cells (%) [7]: 37%
Population Normal (%) [7]: 69%
Population Pyknosed Nuclei (%) [7]: 25%
Population Tubulin-Different-Phenotype (%) [7]: 50%
Total Cell Count [7]: 161
Population Apoptotic (%) [8]: 50%
Population Fragmented Nuclei (%) [8]: 15%
Population Healthy Nuclei (%) [8]: 63%
Population Hoechst High Intensity Objects (%) [8]: 2%
Population Membrane Permeable-Phenotype (%) [8]: 26%
Population Mitochondria Different-Phenotype (%) [8]: 91%
Population Mitotic Cells (%) [8]: 50%
Population Normal (%) [8]: 97%
Population Pyknosed Nuclei (%) [8]: 20%
Population Tubulin-Different-Phenotype (%) [8]: 73%
Total Cell Count [8]: 77
Population Apoptotic (%) [9]: 67%
Population Fragmented Nuclei (%) [9]: 31%
Population Healthy Nuclei (%) [9]: 45%
Population Hoechst High Intensity Objects (%) [9]: 15%
Population Membrane Permeable-Phenotype (%) [9]: 16%
Population Mitochondria Different-Phenotype (%) [9]: 7%
Population Mitotic Cells (%) [9]: 32%
Population Normal (%) [9]: 84%
Population Pyknosed Nuclei (%) [9]: 23%
Population Tubulin-Different-Phenotype (%) [9]: 40%
Total Cell Count [9]: 141
Population Apoptotic (%) [10]: 20%
Population Fragmented Nuclei (%) [10]: 38%
Population Healthy Nuclei (%) [10]: 55%
Population Hoechst High Intensity Objects (%) [10]: 11%
Population Membrane Permeable-Phenotype (%) [10]: 10%
Population Mitochondria Different-Phenotype (%) [10]: 4%
Population Mitotic Cells (%) [10]: 80%
Population Normal (%) [10]: 88%
Population Pyknosed Nuclei (%) [10]: 5%
Population Tubulin-Different-Phenotype (%) [10]: 42%
Total Cell Count [10]: 102
Population Apoptotic (%) [11]: 70%
Population Fragmented Nuclei (%) [11]: 31%
Population Healthy Nuclei (%) [11]: 50%
Population Hoechst High Intensity Objects (%) [11]: 38%
Population Membrane Permeable-Phenotype (%) [11]: 16%
Population Mitochondria Different-Phenotype (%) [11]: 15%
Population Mitotic Cells (%) [11]: 30%
Population Normal (%) [11]: 61%
Population Pyknosed Nuclei (%) [11]: 18%
Population Tubulin-Different-Phenotype (%) [11]: 47%
Total Cell Count [11]: 172
Population Apoptotic (%) [12]: 25%
Population Fragmented Nuclei (%) [12]: 29%
Population Healthy Nuclei (%) [12]: 67%
Population Hoechst High Intensity Objects (%) [12]: 15%
Population Membrane Permeable-Phenotype (%) [12]: 30%
Population Mitochondria Different-Phenotype (%) [12]: 10%
Population Mitotic Cells (%) [12]: 75%
Population Normal (%) [12]: 84%
Population Pyknosed Nuclei (%) [12]: 2%
Population Tubulin-Different-Phenotype (%) [12]: 43%
Total Cell Count [12]: 158
